Values after ≈ are worked out from the molar mass of the structure shown. Active and inactive are the calls of the source. The calls are words filed in the database; no cut-off is given here.
How the values were obtained:
HeLa = test: In vitro cytostatic activity against human HeLa cells assessed as cell growth after 72 hrs by colorimetric method; format: functional; details: read-out: ED50 (the source's name)
Outline: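 HeLa cells at 10⁵ cells/mL in Eagle's minimal medium with 10% fetal calf serum, Leighton tubes, 37 °C. Compound added 2-3 h after attachment, suspended in sterile saline with 0.05% Tween 80 (10% of final volume). Incubated 72 h at 37 °C. Growth measured as cell protein by the Oyama-Eagle colorimetric method. 6-Mercaptopurine was the positive control. ED50 in μg/mL.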

Mus musculus [1] = test: In vivo cytostatic activity against mouse Ehrlich carcinoma ascites allografted in ip dosed ICR swiss mouse assessed as median survival time administered qd for 9 days beginning 24 hrs after tumor implantation; format: functional, organism-based
Outline: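 Female ICR Swiss mice (19-22 g) carrying Ehrlich ascites carcinoma, following NCI protocols 1100/1200. Compound suspended in 0.9% NaCl with 0.5% Tween 80 and given ip at 0.4 mL, once daily for 9 days starting 24 h after implantation. Groups of 6 treated and 30 control mice. 5-Fluorouracil at 20 mg/kg was the positive control. T/C = median survival of treated over control, ×100.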

[2] = In vivo cytostatic activity against mouse Ehrlich carcinoma ascites allografted in ICR swiss mouse assessed as median survival time at 100 mg/kg, ip administered qd for 9 days beginning 24 hrs after tumor implantation relative to control; format: functional; details: route intraperitoneal
Outline: (§1)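 Female ICR Swiss mice (19-22 g) bearing Ehrlich ascites carcinoma, per NCI protocols 1100/1200; compound suspended in 0.9% NaCl with 0.5% Tween 80, given ip at 0.4 mL once daily for 9 days from 24 h post-implant. Groups of 6 treated vs 30 controls; 5-fluorouracil 20 mg/kg/injection as positive control. T/C = treated/control median survival time as percentage.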

Mus musculus [3] = test: Toxicity in ICR swiss mouse allografted with mouse Ehrlich carcinoma ascites assessed as change in body weight at 100 mg/kg, ip administered qd for 9 days beginning 24 hrs after tumor implantation; format: organism-based; design: dose 100 mg/kg, route intraperitoneal; details: in vivo
Outline: (§2)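 Female ICR Swiss mice (19-22 g) carrying Ehrlich ascites carcinoma. Compound suspended in 0.9% NaCl with 0.5% Tween 80 and given ip at 0.4 mL, once daily for 9 days starting 24 h after implantation. Groups of 6 treated and 30 control mice. Read-out is the weight difference in grams between treated and control animals.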

P388 = test: In vivo cytostatic activity against mouse P388 cells allografted in mouse assessed as increase in host life span at 50 mg/kg; format: functional
[4] = In vivo cytostatic activity against mouse Ehrlich carcinoma ascites allografted in ICR swiss mouse assessed as median survival time at 75 mg/kg, ip administered qd for 9 days beginning 24 hrs after tumor implantation relative to control; format: functional; details: route intraperitoneal; outline: as §1
Mus musculus [5] = test: Toxicity in ICR swiss mouse allografted with mouse Ehrlich carcinoma ascites assessed as change in body weight at 75 mg/kg, ip administered qd for 9 days beginning 24 hrs after tumor implantation; format: organism-based; design: dose 75 mg/kg, route intraperitoneal; details: in vivo; outline: as §2

Compound | EC50 (HeLa) [µg/mL] | Activity (Mus musculus [1]) | also measured
ClCc1cn(Cc2ccccc2)nn1 | 18 (≈ 86.7 µM) |  | 
CC(=O)N[C@@H]1[C@@H](OC(C)=O)[C@H](OC(C)=O)[C@@H](COC(C)=O)O[C@H]1n1nncc1CO | > 100 |  | 
BrCc1cn(Cc2ccccc2)nn1 | 2 (≈ 7.93 µM) | inactive | 
Sc1ncnc2nc[nH]c12 [MERCAPTOPURINE ANHYDROUS] | 0.1 (≈ 0.657 µM) |  | 
CC(=O)OC[C@H]1O[C@@H](n2cc(CI)nn2)[C@H](OC(C)=O)[C@@H](OC(C)=O)[C@@H]1OC(C)=O | 2 (≈ 3.71 µM) | Active | T/C [2]: 195%; Activity (Mus musculus [3]): -1.1 g
ICc1cn(Cc2ccccc2)nn1 | 2 (≈ 6.69 µM) | inactive | 
FCc1cn(Cc2ccccc2)nn1 | > 100 |  | 
CC(=O)N[C@@H]1[C@@H](OC(C)=O)[C@H](OC(C)=O)[C@@H](COC(C)=O)O[C@H]1n1cc(CO)nn1 | > 100 |  | 
CC(=O)OC[C@H]1O[C@@H](n2nncc2CBr)[C@H](OC(C)=O)[C@@H](OC(C)=O)[C@@H]1OC(C)=O | 4 (≈ 8.13 µM) | inactive | 
CC(=O)OC[C@H]1O[C@@H](n2cc(CBr)nn2)[C@H](OC(C)=O)[C@@H](OC(C)=O)[C@@H]1OC(C)=O | 3.5 (≈ 7.11 µM) | Active | T/C (P388): 163%; T/C [4]: 145%; Activity (Mus musculus [5]): -0.5 g

Further lines, with some results ahead:

EC50 (HeLa) [µg/mL] | Compound | Activity (Mus musculus [1]) | also measured
> 100 | CC(=O)OC[C@H]1O[C@@H](n2nnc(CO)c2CO)[C@H](OC(C)=O)[C@@H](OC(C)=O)[C@@H]1OC(C)=O |  | 
20 (≈ 44.8 µM) | CC(=O)N[C@@H]1[C@@H](OC(C)=O)[C@H](OC(C)=O)[C@@H](COC(C)=O)O[C@H]1n1cc(CCl)nn1 |  | 
3 (≈ 5.13 µM) | CC(=O)OC[C@H]1O[C@@H](n2nnc(CBr)c2CBr)[C@H](OC(C)=O)[C@@H](OC(C)=O)[C@@H]1OC(C)=O | inactive | 
37 (≈ 82.6 µM) | CC(=O)OC[C@H]1O[C@@H](n2cc(CCl)nn2)[C@H](OC(C)=O)[C@@H](OC(C)=O)[C@@H]1OC(C)=O |  | 
25 (≈ 55.9 µM) | CC(=O)N[C@@H]1[C@@H](OC(C)=O)[C@H](OC(C)=O)[C@@H](COC(C)=O)O[C@H]1n1nncc1CCl |  | 
20 (≈ 40.7 µM) | CC(=O)N[C@@H]1[C@@H](OC(C)=O)[C@H](OC(C)=O)[C@@H](COC(C)=O)O[C@H]1n1cc(CBr)nn1 |  | 
25 (≈ 55.8 µM) | CC(=O)OC[C@H]1O[C@@H](n2nncc2CCl)[C@H](OC(C)=O)[C@@H](OC(C)=O)[C@@H]1OC(C)=O |  | 
> 100 | CC(=O)N[C@@H]1[C@@H](OC(C)=O)[C@H](OC(C)=O)[C@@H](COC(C)=O)O[C@H]1n1nnc(CO)c1CO |  | 
6 (≈ 12.1 µM) | CC(=O)OC[C@H]1O[C@@H](n2nnc(CCl)c2CCl)[C@H](OC(C)=O)[C@@H](OC(C)=O)[C@@H]1OC(C)=O |  | 
